Results on three compounds are retold here after PMC4355043 (Bioorganic & medicinal chemistry letters, 2014).

Common to all, as to format: cell-based
Data set [1] relates to HIV-1 92UG037 (subtype A). In words: replication of fully infectious virus in primary human PBMCs, isolate 92UG037. To be noted: isolate 92UG037, subtype A.
Data set [2] relates to HIV-1 91US004 (subtype B). In words: replication of fully infectious virus in primary human PBMCs, isolate 91US004. The conditions noted are these: isolate 91US004, subtype B. The gist of the method: (§1)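 Primary human PBMCs infected with fully infectious isolates from HIV-1 subtypes A, B, C and D, plus one HIV-2 isolate, to measure inhibition of viral replication. Toxicity to the same PBMCs was assessed concomitantly with an MTS assay. IC50 is the half-maximal inhibitory concentration and TC50 the half-maximal toxic concentration. Antiviral index is calculated as TC50/IC50.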

The subject of data set [3] is HIV-1 94US_33931 N (subtype B). The conditions noted are these: isolate 94US_33931 N. The gist of the method: as §1
Data set [4] has as its system HIV-1 98US_MSC5016 (subtype C). To be noted: isolate 98US_MSC5016, subtype C.
In data set [5] the test system is HIV-1 99UG_A07412M1 (subtype D). To be noted: isolate 99UG_A07412M1, subtype D. The gist of the method:
as §1

The next data set concerns HIV-2CDC310319. In words: replication of fully infectious virus in primary human PBMCs, HIV-2 isolate. The conditions noted are these: result in words. The gist of the method: as §1
Data set [6] relates to primary human peripheral blood mononuclear cells (PBMCs). Put plainly: toxicity to PBMCs using an MTS assay. The conditions noted are these: run concomitantly with each isolate. The gist of the method: as §1
Background: Tetrazolium dyes change colour on reduction, which living cells bring about.

The subject of data set [7] is amphotropic murine leukemia virus (AMLV) Env pseudotyped HIV-1 virus. To be noted: result in words.

Turning to `COc1cnc(-n2cnc(C)n2)c2[nH]cc(C(=O)C(=O)N3CC4CN(C(=O)C5=CCCCC5)CC4C3)c12` (stereo not drawn) [SC26], the “Antiviral index (TC50/IC50)” value in data set [1] is above 3.97; in data set [2], above 513; in data set [3], > 166,666; in data set [4] it was above 25.6; in data set [5] it was above 204. In the data set on HIV-2CDC310319, the “effect on the replication of an HIV-2 isolate” value is “no effect”. Also, in data set [6], the “C50 (half-maximal toxic concentration)” value is above 100 MM.
Turning to `COc1cnc(Cl)c2[nH]cc(C(=O)C(=O)N3CC4CN(C(=O)c5ccccc5)CC4C3)c12` (stereo not drawn) [SC07], the “inhibition of AMLV-pseudotyped HIV-1 (specificity)” value in data set [7] is given as “no inhibition”.
As for `COc1ncc(OC)c2c(C(=O)C(=O)N3CC4CN(C(=O)c5ccccc5)CC4C3)c[nH]c12` (stereo not drawn) [SC08], in data set [7], the “inhibition of AMLV-pseudotyped HIV-1 (specificity)” value was “no inhibition”.
